TAAR1 ag: human TAAR1 agonists, primary screen, Fluo-8 calcium fluorescence, CHO RD-HGA16 cells; Trace amine-associated receptor 1 (Homo sapiens), Q96RJ0; vehicle wells 0%, saturating PEA agonist 100%; activation, % at 3 µM; hit rate 0.99% among 360,000; AID 624467, 2012;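 active = activation above the mean activation of all test compounds in the run plus 3 SD, cut at about 38% in these data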
Target sequence (Q96RJ0 whole entry, looked up): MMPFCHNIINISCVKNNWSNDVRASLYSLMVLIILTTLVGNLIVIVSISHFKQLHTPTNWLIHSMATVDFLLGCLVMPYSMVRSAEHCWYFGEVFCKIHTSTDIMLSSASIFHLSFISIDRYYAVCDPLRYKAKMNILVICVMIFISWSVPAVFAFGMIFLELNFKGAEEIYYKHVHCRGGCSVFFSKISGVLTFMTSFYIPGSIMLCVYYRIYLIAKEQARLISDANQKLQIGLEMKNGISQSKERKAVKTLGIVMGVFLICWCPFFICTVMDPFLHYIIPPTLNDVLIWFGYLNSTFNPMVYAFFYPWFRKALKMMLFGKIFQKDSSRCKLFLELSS
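test system = CHO RD-HGA16 cells carrying human TAAR1 plus Gα16 | schedule = 17-24 h seeding, 75 min 37 °C dye, 30 min RT | compound dosing = 3 µM single concentration | control set = DMSO and PEA EC100 | replicates = n 1 | signal = Fluo-8 fluorescence, 5 s baseline then 140 s kinetic read | measure = percent activation vs PEA EC100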
TAAR1 antagonist: human TAAR1 antagonists, primary screen, Fluo-8 calcium fluorescence, CHO RD-HGA16 cells | Trace amine-associated receptor 1 (Homo sapiens), Q96RJ0 | antagonist | inhibition, % at 3 µM | hit rate 1.5% among 360,000;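 active = inhibition above a per-plate cutoff, the mean inhibition of test compounds on that plate plus 3 SD, cut at about 49% in these data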;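 also: 0% = DMSO plus EC80 beta-PEA response and 100% = DMSO alone without agonist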
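Test system: hTAAR1-expressing CHO RD-HGA16 cells, Gα16-coupled; Probe or stimulus: EC80 β-phenethylamine stimulus; Compound dosing: single nominal final test compound concentration of 3 µM; Timing: 140 s kinetic read after compound, 140 s after agonist; Signal: Fluo-8 calcium-sensitive fluorescence; Measure: % inhibition of agonist calcium response; Controls: DMSO and EC80 PEA controls.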
CHO parental Ca: ATP-evoked calcium signal inhibitors, parental CHO, primary screen, counter-screen for OX1R antagonist project, cell-based, fluorescence, Fluo-8 calcium dye. parental CHO-K1, ATP-induced calcium, Fluo-8 fluorescence. hit rate 0.63% among 330,000. inhibition, % at 5.6 µM;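 active = inhibition above that plate's mean sample inhibition plus 3 SD, cut at about 26% in these data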;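 also: 0% = ATP-challenged DMSO wells and 100% = DMSO wells without ATP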
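Material – parental CHO cells · Reagent – ATP stimulus · Compound – single nominal dose of 5.6 µM per compound · Detection – Fluo-8 fluorescence · Read-out basis – percent inhibition of calcium signal · Controls – ATP-challenged DMSO wells low, unchallenged DMSO wells high · Repeats – no replicates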
OX1R antag-1: antagonists of human orexin 1 receptor (OX1R). inhibition, % at 6.6 µM. hit rate 1.8% among 330,000. OX1R-expressing cells, FRET antagonist read-out; in the data active = inhibition mostly above about 38%, no sharp cut-off; inactive = mostly below about 40%;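 also: 0% = agonist challenge alone and 100% = reference antagonist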
OX1R antag-2: OX1R (HCRTR1) antagonists, primary screen, fluorescence, CHO/OX1R cells, Fluo-8 calcium, orexin A. Orexin/Hypocretin receptor type 1 (Homo sapiens), O43613. AID 434989, 2010. Fluo-8 calcium fluorescence. hit rate 0.43% among 330,000. inhibition, % at 5 µM;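 active = inhibition above its plate's threshold, mean inhibition of all tested compounds on the plate plus 3 SD, cut at about 37% in these data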;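 also: 0% = orexin A challenge wells and 100% = SB-334867-A antagonist wells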
GalR3 antag: GalR3 antagonists in HEK293 cells, primary screen, cell-based, fluorescence readout | Galanin receptor type 3 (Homo sapiens), O60755 | hit rate 0.44% among 360,000 | inhibition, % at 3 µM | HEK293 GalR3-CNG cAMP membrane potential fluorescence; galR3 body fused to GalR1 C-terminus;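 active = inhibition above the screen-wide average plus 3 SD, cut at about 13% in these data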;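 also: forskolin and galanin both at EC90 stimulate the cells; cAMP rise reported by CNG channel membrane potential dye signal; 0% = forskolin plus galanin with DMSO and 100% = forskolin alone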
Target sequence (O60755 1-299 limits assumed): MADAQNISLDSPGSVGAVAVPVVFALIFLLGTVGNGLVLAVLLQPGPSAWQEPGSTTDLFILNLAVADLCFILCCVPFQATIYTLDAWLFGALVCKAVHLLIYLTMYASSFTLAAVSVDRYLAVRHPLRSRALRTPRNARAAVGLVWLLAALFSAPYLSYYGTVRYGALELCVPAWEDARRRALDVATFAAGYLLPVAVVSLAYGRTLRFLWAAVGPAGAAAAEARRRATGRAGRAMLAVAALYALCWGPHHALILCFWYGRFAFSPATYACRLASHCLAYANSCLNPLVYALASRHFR
* = called active by the depositor. In the library only some 4.3% were active in any assay of this set; here they are far more common.

CCC1(c2ccccc2)NC(=O)N(CC(=O)Nc2cc(S(=O)(=O)N3CCCCCC3)ccc2OC)C1=O (stereo not drawn) was read as TAAR1 ag 15, TAAR1 antagonist 70*, CHO parental Ca 27, OX1R antag-1 29, OX1R antag-2 18 and GalR3 antag -6.
Screening CCOC(=O)N[C@H](C(=O)N1CCC[C@H]1C(=O)NCc1ccccc1)C(C)C returned TAAR1 ag 0, TAAR1 antagonist 6 and GalR3 antag -7.
For Cc1cc(N2CCC(C)CC2)c(F)cc1[N+](=O)[O-] the results were TAAR1 ag 1, TAAR1 antagonist -9, CHO parental Ca -3, OX1R antag-1 14, OX1R antag-2 -7 and GalR3 antag -6.
For CN(C)c1ccc(N=Nc2ccccc2C(=O)OCC(=O)N2CCCCCC2)cc1 the results were TAAR1 ag 5, TAAR1 antagonist 38, CHO parental Ca 29*, OX1R antag-1 6, OX1R antag-2 -14 and GalR3 antag -2.
Screening CCOC(=O)C(NC(C)=O)(OCc1ccc(F)cc1)C(F)(F)F (stereo not drawn) returned TAAR1 ag 2, TAAR1 antagonist 0, CHO parental Ca -9, OX1R antag-1 8, OX1R antag-2 -13 and GalR3 antag 3.
For S=c1nc2ccccc2c2nc(-c3ccccc3)[nH]n12 the results were TAAR1 ag 3, TAAR1 antagonist -15, CHO parental Ca -6, OX1R antag-1 65*, OX1R antag-2 -4 and GalR3 antag -3.
Screening O=C(Nc1nc2ccccc2s1)c1cc(-c2ccccc2)nn1-c1ccccc1 returned TAAR1 ag 0, TAAR1 antagonist 15, CHO parental Ca 42*, OX1R antag-1 30, OX1R antag-2 15 and GalR3 antag -6.
For Cc1c(C2Nc3ccccc3C2C)[nH]c2ccccc12 (stereo not drawn) the results were TAAR1 ag 2, TAAR1 antagonist -14 and GalR3 antag -2.
COC(=O)[C@]12C[C@H](CC(=O)NCC3CCCCC3)C(=O)N(Cc3ccccc3)C1=C[C@H](C(C)C)O[C@@H]2C1CC1 was read as TAAR1 ag -3, TAAR1 antagonist -47 and GalR3 antag -7.
Screening N#CCC(=O)Nc1ccc(C(=O)OCC(=O)c2c[nH]c3ccccc23)cc1 returned TAAR1 ag 43*, TAAR1 antagonist 23, CHO parental Ca 4, OX1R antag-1 39*, OX1R antag-2 20 and GalR3 antag -6.
Cc1ccc([C@H]2C[C@H](n3cc(-c4ccc(F)cc4)nn3)[C@@H](O)CN2C(=O)C2CCCCC2)cc1 was read as TAAR1 ag 1, TAAR1 antagonist 1 and GalR3 antag 1.
Screening CC[C@H](C)Cc1cn([C@@H](CCCN=C(NC(=O)OC(C)(C)C)NC(=O)OC(C)(C)C)C(=O)NCCCCCCCCCCC(=O)N2CCN(C(=O)OC(C)(C)C)CC2)nn1 returned CHO parental Ca -18, OX1R antag-1 8 and OX1R antag-2 -28.
`CC(=O)Nc1ccc(NC(=O)COC(=O)c2ccc([N+](=O)[O-])o2)cc1` gave TAAR1 ag 7, TAAR1 antagonist 12, CHO parental Ca -7, OX1R antag-1 37*, OX1R antag-2 -10 and GalR3 antag -3.
O=C(CSc1nnnn1-c1cccc2c1CCCC2)N1CCCCC1 was read as TAAR1 ag 45*, TAAR1 antagonist 8, CHO parental Ca -13, OX1R antag-1 14, OX1R antag-2 -12 and GalR3 antag -7.
Screening COc1ccc(-n2nc(C(=O)NCC(=O)N3CCCCCC3)c3ccccc3c2=O)cc1OC returned TAAR1 ag 7, TAAR1 antagonist 6, CHO parental Ca -21, OX1R antag-1 25, OX1R antag-2 -35 and GalR3 antag -8.
Screening C=CCC[C@@H](Cc1ccc(F)cc1)C(=O)OC[C@@H](Cc1c[nH]c2ccccc12)NC(=O)[C@H](CC=C)CC(=O)N(CCO)Cc1ccccc1 returned TAAR1 ag 5, TAAR1 antagonist 60*, CHO parental Ca 9, OX1R antag-1 14, OX1R antag-2 37 and GalR3 antag -10.
COc1ccc(C(=O)C2CCCN(C(=O)c3c4c(nn3C)CCCC4)C2)cc1F (stereo not drawn) was read as TAAR1 ag 6, TAAR1 antagonist 3, CHO parental Ca -21, OX1R antag-1 21, OX1R antag-2 -10 and GalR3 antag -3.
Cc1ccc(NS(=O)(=O)c2ccc(C3CCCCC3)cc2)cc1 was read as TAAR1 ag 14, TAAR1 antagonist 59*, CHO parental Ca 42*, OX1R antag-1 11, OX1R antag-2 56* and GalR3 antag -1.
`CCn1nc([N+](=O)[O-])c(C(C#N)c2nc3cc(C(F)(F)F)ccc3s2)c(Cl)c1=O` (stereo not drawn) gave TAAR1 ag 3, TAAR1 antagonist 1, CHO parental Ca -10, OX1R antag-1 62*, OX1R antag-2 -2 and GalR3 antag -8.
Screening CN1C=CC(=O)[C@@H](OC(=O)Nc2ccc(Br)cc2)[C@H]1c1ccccc1Br returned TAAR1 ag 3, TAAR1 antagonist -17 and GalR3 antag -7.
`O=C(NCCOc1ccc(F)cc1)C1CCC(=O)N(Cc2ccc(Cl)cc2)C1` (stereo not drawn) gave TAAR1 ag 0, TAAR1 antagonist -13 and GalR3 antag -5.
For CC1(c2ccc(OC(F)F)cc2)NC(=O)N(CC(=O)NC2CCCCC2)C1=O (stereo not drawn) the results were TAAR1 ag 20, TAAR1 antagonist 9, CHO parental Ca -18, OX1R antag-1 2, OX1R antag-2 -9 and GalR3 antag -5.
O=C(Cc1ccc(Br)cc1)N/N=C/c1cccnc1 was read as TAAR1 ag 1, TAAR1 antagonist 18, CHO parental Ca -9, OX1R antag-1 15, OX1R antag-2 -21 and GalR3 antag -3.
COc1ccc2c(COC(=O)CC3Sc4ccccc4NC3=O)cc(=O)oc2c1 (stereo not drawn) was read as TAAR1 ag 15, TAAR1 antagonist 54*, CHO parental Ca -13, OX1R antag-1 18, OX1R antag-2 -20 and GalR3 antag -4.
